{"source": "paper PMC9447421", "about": "(FASEB BioAdvances, 2022)", "key": {"A. mexicanus T2R4": {"target": "T1, A. mexicanus T2R4 (Astyanax mexicanus, UniProt A0A3B1ICP8)", "T1 sequence (A0A3B1ICP8 2-338)": "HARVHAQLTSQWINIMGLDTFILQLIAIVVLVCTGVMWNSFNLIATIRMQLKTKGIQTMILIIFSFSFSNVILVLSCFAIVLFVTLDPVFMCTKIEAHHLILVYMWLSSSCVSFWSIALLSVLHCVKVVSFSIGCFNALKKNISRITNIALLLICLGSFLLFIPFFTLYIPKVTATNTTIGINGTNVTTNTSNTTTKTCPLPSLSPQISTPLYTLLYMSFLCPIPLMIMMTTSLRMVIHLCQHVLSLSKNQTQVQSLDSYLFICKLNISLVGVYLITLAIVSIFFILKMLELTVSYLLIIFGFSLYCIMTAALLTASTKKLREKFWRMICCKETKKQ", "assay": "Calcium mobilization assay, HEK293T cells stably expressing T2R4", "type": "cell-based"}, "hT2R4 [1]": {"tested_on": "hT2R4", "conditions": "human T2R4; cited from earlier work"}, "[2]": {"tested_on": "canonical Gβγ‐PLC signaling pathway activated by T2Rs (T2R1)", "type": "cell-based, Astyanax mexicanus", "conditions": "T2R1 cells; blocker 10 μM, 30 min pretreatment; brine shrimp 5 mg/ml", "procedure,_shortened": "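HEK293T cells stably expressing FLAG-tagged fish T2R1, selected in hygromycin (200 μg/ml). Brine shrimp (300 mg ground food per 10 ml) and blockers prepared in assay buffer (1X HBSS, 20 mM HEPES). Cells loaded with Fluo-4 NW, 35 min at 37°C then 35 min at room temperature. Compounds added robotically on a FlexStation 3. Signal baseline-subtracted against parental HEK293T cells and reported as ΔRFU.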"}, "hT2R1": {"tested_on": "hT2R1", "conditions": "human T2R1; cited from earlier work"}, "hT2R4 [3]": {"tested_on": "hT2R4", "conditions": "human T2R4; cited from earlier work", "remark": "listed apart in the source"}}, "note": "Structures can show the parent of a compound that is named as a salt."}
{"smiles": "COc1ccc2c(c1)[C@]13CCCC[C@@H]1[C@H](C2)N(C)CC3", "note": "[DXM, dextromethorphan]", "values": [{"measurement": "EC50", "setting": "A. mexicanus T2R4", "value": 1430, "unit": "µM"}, {"measurement": "Activation of hT2R4", "setting": "hT2R4 [1]", "value": "does not activate"}]}
{"smiles": "COc1ccc2c(c1)CC[C@@H]1[C@@H]2CC[C@]2(C)[C@@H](NCCCCCCN3C(=O)C=CC3=O)CC[C@@H]12", "note": "[U73122]", "values": [{"measurement": "Effect of pretreatment on brine shrimp-induced calcium mobilization", "setting": "[2]", "value": "significant decrease in calcium mobilization"}]}
{"smiles": "COc1ccc2c(c1)CC[C@@H]1[C@@H]2CC[C@]2(C)[C@@H](NCCCCCCN3C(=O)CCC3=O)CC[C@@H]12", "note": "[U73343]", "values": [{"measurement": "Effect of pretreatment on brine shrimp-induced calcium mobilization", "setting": "[2]", "value": "no significant differences"}]}
{"smiles": "O=C1OC2(c3ccccc31)c1ccc(O)c(O)c1Oc1c2ccc(O)c1O", "note": "[gallein, Gallein]", "values": [{"measurement": "Effect of pretreatment on brine shrimp-induced calcium mobilization", "setting": "[2]", "value": "significant decrease in calcium mobilization"}]}
{"smiles": "C=C[C@H]1C[N@@]2CC[C@H]1C[C@H]2[C@H](O)c1ccnc2ccc(OC)cc12", "note": "[quinine, quinine hydrochloride]", "values": [{"measurement": "Activation of hT2R1", "setting": "hT2R1", "value": "does not activate"}, {"measurement": "Effect on hT2R4 expression (pharmacological chaperone)", "setting": "hT2R4 [3]", "value": "acts intracellularly to enhance hT2R4 expression"}]}
